For six compounds, T/C, LTS and IC50 results are on record in ChEMBL document CHEMBL1132144, “Synthesis of 9-O-substituted derivatives of 9-hydroxy-5, 6-dimethyl-6H-pyrido[4,3-b]carbazole-1-carboxylic acid (2-(dimethylamino)ethyl)amide and their 10- and 11-methyl analogues with improved antitumor activity” (J Med Chem, 1999).

Experiment [1] relates to Mus musculus. The experiment in a line: Percent median survival time of mice injected with B16 melanoma, at a intraperitoneal compound dose of 10 mg/kg.
For experiment [2], the system named is Mus musculus. The experiment in a line: Long-term survivors among 6 mice infected with P388 leukemia, scored on day 60 at 10 mg/kg dose on day 1. Format: functional. In a few lines:
(§1)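 B6D2F1 mice in groups of 6–7 were inoculated ip on day 0 with 10^6 P388 cells. Dihydrochloride salts were dissolved in water and given iv on day 1 or on days 1, 5 and 9. Doses ranged from a low nontoxic dose to a toxic one. Long-term survivors were counted at day 60.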

The subject of experiment [3] is Mus musculus. The experiment in a line: Long-term survivors among 6 mice infected with B16 melanoma, scored on day 90 at 10 mg/kg dose on day 1. The format is functional.
The subject of experiment [4] is Mus musculus. As to the kind of experiment: Percent median survival time of mice injected with P388 leukemia, at a subcutaneous compound dose of 10 mg/kg. The format is functional.
The subject of another experiment is L1210. The experiment in a line: Inhibition of murine L1210 leukemia cell proliferation measured by the MTT assay. Format: functional, cell-based. As to conditions: Mus musculus. In a few lines: (§2)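 Murine L1210 leukemia and B16 melanoma cells were grown in RPMI 1640 with 10% fetal calf serum, 2 mM L-glutamine, penicillin/streptomycin and 10 mM HEPES (pH 7.4). Cells were exposed to nine serial drug dilutions in triplicate for about four doubling times (L1210 48 h, B16 96 h), then read by microculture tetrazolium (MTT) assay. IC50 is the concentration halving optical density versus untreated controls, averaged over ≥2 independent experiments.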

For experiment [5], the system named is Mus musculus. The experiment in a line: Percent median survival time of mice injected with P388 leukemia, at a intravenous compound dose of 5 mg/kg.
The subject of the next experiment is B16. The experiment in a line: Inhibition of murine B16 melanoma cell proliferation measured by the MTT assay. The format is functional, cell-based. As to conditions: Mus musculus. In a few lines: as §2
For experiment [6], the system named is Mus musculus. As to the kind of experiment: Long-term survivors among 12 mice infected with P388 leukemia, scored on day 60 at 10 mg/kg dose. The format is functional. An outline of the steps:
as §1

Experiment [7] deals with Mus musculus. The experiment in a line: Percent median survival time of mice injected with B16 melanoma, at a intraperitoneal compound dose of 0.3-0.6 mg/kg.
Experiment [8] concerns Mus musculus. The experiment in a line: Percent median survival time of mice intraperitoneally injected with P388 leukemia was determined from tested at 10 mg/kg at day1,5,9 dose to that of control. Format: functional. In a few lines:
(§3)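 P388 leukemia in B6D2F1 mice (groups of 6–7), 10^6 cells inoculated ip on day 0. Dihydrochloride salts were dissolved in water and given iv on day 1 or on days 1, 5, 9. Three doses were tested, then five if active. %T/C = median survival treated/control × 100, reported at the optimal dose (no toxic death, weight loss <20%), from one or two representative experiments.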

Experiment [9] concerns Mus musculus. The experiment in a line: Percent median survival time of mice intraperitoneally injected with P388 leukemia was determined from tested at 20 mg/kg at day1 dose to that of control. Format: functional. As to conditions: route intraperitoneal. An outline of the steps: as §3
Experiment [10] concerns Mus musculus. The experiment in a line: Long-term survivors among 12 mice infected with P388 leukemia, scored on day 60 at 20 mg/kg dose. The format is functional. An outline of the steps:
as §1

The test system of experiment [11] is Mus musculus. The experiment in a line: Long-term survivors among 13 mice infected with B16 melanoma, scored on day 90 at 0.3-0.6 mg/kg dose.
The test system of experiment [12] is Mus musculus. As to the kind of experiment: Percent median survival time of mice intraperitoneally injected with P388 leukemia was determined from tested at 80 mg/kg at day1,5,9 dose to that of control. Format: functional. Particulars: route intraperitoneal. In a few lines:
as §3

Experiment [13] deals with Mus musculus. The experiment in a line: Percent median survival time of mice injected with B16 melanoma, at a intraperitoneal compound dose of 20 mg/kg.
Experiment [14] deals with Mus musculus. As to the kind of experiment: Long-term survivors among 12 mice infected with P388 leukemia, scored on day 60 at 80 mg/kg dose. The format is functional. An outline of the steps: as §1
In experiment [15] the test system is Mus musculus. As to the kind of experiment: Long-term survivors among 12 mice infected with P388 leukemia, scored on day 60 at 320 mg/kg dose. Format: functional. An outline of the steps:
as §1

Experiment [16] concerns Mus musculus. As to the kind of experiment: Long-term survivors among 6 mice infected with P388 leukemia, scored on day 90 at 20 mg/kg dose. Format: functional.
Experiment [17] relates to Mus musculus. The experiment in a line: Percent median survival time of mice intraperitoneally injected with P388 leukemia was determined from tested at 160 mg/kg at day1,5,9 dose to that of control. The format is functional. As to conditions: route intraperitoneal. In a few lines: as §3
Experiment [18] has as its system Mus musculus. As to the kind of experiment: Long-term survivors among 6 mice infected with P388 leukemia, scored on day 60 at 160 mg/kg dose on day 1. Format: functional. In a few lines:
as §1

For experiment [19], the system named is Mus musculus. The experiment in a line: Long-term survivors among 6 mice infected with P388 leukemia, scored on day 60 at 160 mg/kg dose on day 1, 5, 9. The format is functional. In a few lines:
as §1

The test system of experiment [20] is Mus musculus. As to the kind of experiment: Percent median survival time of mice intraperitoneally injected with P388 leukemia was determined from tested at 160 mg/kg at day1 dose to that of control. The format is functional. In a few lines: as §3
The test system of experiment [21] is Mus musculus. As to the kind of experiment: Percent median survival time of mice injected with P388 leukemia, at a subcutaneous compound dose of 240-320 mg/kg. The format is functional.
Experiment [22] has as its system Mus musculus. The experiment in a line: Long-term survivors among 12 mice infected with B16 melanoma, scored on day 90 at 10 mg/kg dose on days 1-9.
Experiment [23] concerns Mus musculus. As to the kind of experiment: Long-term survivors among 12 mice infected with P388 leukemia, scored on day 60 at 240-320 mg/kg dose on day 1. The format is functional. An outline of the steps: as §1
Experiment [24] has as its system Mus musculus. The experiment in a line: Percent median survival time of mice injected with P388 leukemia, at a intravenous compound dose of 80-160 mg/kg.
In experiment [25] the test system is Mus musculus. The experiment in a line: Percent median survival time of mice intraperitoneally injected with P388 leukemia was determined from tested at 240 mg/kg at day1 dose to that of control. Format: functional. Particulars: route intraperitoneal. An outline of the steps:
as §3

For experiment [26], the system named is Mus musculus. The experiment in a line: Long-term survivors among 6 mice infected with P388 leukemia, scored on day 60 at 160 mg/kg dose. The format is functional. In a few lines: as §1
Experiment [27] relates to Mus musculus. As to the kind of experiment: Long-term survivors among 6 mice infected with P388 leukemia, scored on day 60 at 240 mg/kg dose. The format is functional. In a few lines: as §1

For the compound `Cc1c2ccnc(C(=O)NCCN(C)C)c2cc2c3cc(OC(=O)CCC(=O)OCc4ccccc4)ccc3n(C)c12`, the T/C stood at 169% with Mus musculus [1], 111% in the experiment with Mus musculus [4] and 96% with Mus musculus [5]. In addition, the LTS in the experiment with Mus musculus [2] is 0; with Mus musculus [3], 1. The IC50 in the experiment with L1210 was 47.4 nM; in the experiment with B16, 9.9 nM.
As for `Cc1c(O)ccc2c1c1cc3c(C(=O)NCCN(C)C)nccc3c(C)c1n2C`, the LTS in the experiment on Mus musculus [6], in the experiment on Mus musculus [10] and in the experiment on Mus musculus [11] was 0 in each case. The T/C in the experiment on Mus musculus [7] came to 144%; in the experiment with Mus musculus [8], 223%; with Mus musculus [9] it was 211%. Further, the IC50 in the experiment with L1210 is 3.5 nM; in the experiment with B16, 0.2 nM.
As for `Cc1c2ccnc(C(=O)NCCN(C)C)c2cc2c3cc(OC(=O)OCCCC(=O)O)ccc3n(C)c12`, the figures for the T/C with Mus musculus [12] and in the experiment with Mus musculus [13] were >600% and 167%, respectively. For the same compound, the results for the LTS in the experiment on Mus musculus [14] and in the experiment on Mus musculus [15] were 7 and 8, respectively. Further, the IC50 was found to be 64 nM with L1210 and 4.8 nM in the experiment with B16.
As to `Cc1c2ccnc(C(=O)NCCN(C)C)c2cc2c3cc(OCCCCC(=O)O)ccc3n(C)c12`, the LTS in the experiment on Mus musculus [16], in the experiment with Mus musculus [18] and in the experiment on Mus musculus [19] was 0 each time. The values for the T/C with Mus musculus [17], in the experiment on Mus musculus [13] and with Mus musculus [20] were 108%, 146% and 107%, respectively. Further, the IC50 was 4230 nM in the experiment with L1210 and 3470 nM in the experiment on B16.
With `Cc1c2ccnc(C(=O)NCCN(C)C)c2cc2c3cc(OC(=O)CCCCC(=O)O)ccc3n(C)c12`, the results for the T/C in the experiment on Mus musculus [1], in the experiment on Mus musculus [21] and in the experiment with Mus musculus [24] were >352%, >607% and >607%, respectively. The LTS in the experiment on Mus musculus [22] was determined as 4; with Mus musculus [23] it was 16. Besides, the figures for the IC50 with L1210 and in the experiment with B16 were 20.8 nM and 5 nM, respectively.
As for `Cc1c2ccnc(C(=O)NCCN(C)C)c2cc2c3cc(OCC(O)CO)ccc3n(C)c12` (stereo not drawn), the T/C with Mus musculus [17] is recorded as 114%; in the experiment with Mus musculus [13] it was 129%; in the experiment on Mus musculus [25], 127%. The IC50 in the experiment with L1210 was found to be 500 nM; in the experiment on B16 it was 954 nM. For the same compound, the LTS with Mus musculus [26] and in the experiment with Mus musculus [27] was 0 throughout.
